ARNT-TACC3 inh – disruptors of ARNT/TACC3 protein interaction, primary screen, biochemical, AlphaScreen, single concentration; AlphaScreen His-ARNT PAS-B/GST-TACC3 binding, luminescence; TACC3 fragment carries E629A point mutation; inhibition, % at 9.99 µM; 390,000 tested, 0.66% active; AID 623870, 2012;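 active = mean inhibition of replicates at least 50% and at least half of replicates each reaching 50%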;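 note: 0% = complete ARNT plus TACC3 wells and 100% = ARNT alone without TACC3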
SIRT5 block – SIRT5 desuccinylase inhibitors, primary screen, biochemical, fluorescence imaging, single point, set 5; NAD-dependent protein deacylase sirtuin-5, mitochondrial (Homo sapiens), Q9NXA8; Purified SirT5, succinyl-peptide AMC, trypsin-coupled fluorescence; inhibition, % at 15 µM; 330,000 tested, 1.1% active; AID 652115, 2013; in the data active = inhibition above about 15%
Target sequence (Q9NXA8 whole entry, looked up): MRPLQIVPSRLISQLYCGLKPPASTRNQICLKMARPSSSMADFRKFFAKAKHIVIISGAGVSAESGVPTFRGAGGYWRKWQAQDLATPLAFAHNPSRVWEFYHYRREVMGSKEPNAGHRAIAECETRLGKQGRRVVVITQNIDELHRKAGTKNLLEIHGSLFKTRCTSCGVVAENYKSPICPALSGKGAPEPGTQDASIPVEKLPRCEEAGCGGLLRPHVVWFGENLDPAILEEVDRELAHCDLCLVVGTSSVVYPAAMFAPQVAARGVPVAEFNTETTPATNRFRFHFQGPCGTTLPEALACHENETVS
Xi reactivation – activators of inactive X chromosome reactivation, primary screen, imaging, XiGFP fibroblasts, GFP high-content imaging, set 2; XiGFP mouse fibroblasts, % GFP-positive cells imaging, 3 d; cells co-treated with 5-aza-dC sensitizer; scaled so ellipticine positive control = 100%; AID 743238, 2013; activation, % at 7.58 µM; 360,000 tested, 0.055% active;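 active = mean normalized replicate activation at least 10% and every replicate at or above 10%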;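 note: 0% = median of on-plate neutral control wells and 100% = ellipticine 6 µM median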
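Material: XiGFP fibroblasts, SV40-immortalized. Buffer or medium: DMEM plus 5-aza-dC sensitizer. Compound: single concentration per compound, delivered by pin transfer. Times: 3 days compound exposure. Controls: ellipticine 6 µM.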
FGF22 binding – binders of human FGF22 protein, primary screen, FGF22 synaptogenesis inhibitor project, biophysical, thermal shift, single point | recombinant FGF22 thermal shift, SYPRO orange fluorescence; percent of sucrose octasulfate shift, DMSO zero | activity (Tm shift, normalised), % at 9.99 µM | 340,000 tested, 1.5% active | AID 651658, 2012;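 active = mean Tm shift, scaled 0 neutral to 100 positive control, at about 1.3% or above, every replicate too, limit read from the data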
Target sequence (Q9HCT0 whole entry, looked up): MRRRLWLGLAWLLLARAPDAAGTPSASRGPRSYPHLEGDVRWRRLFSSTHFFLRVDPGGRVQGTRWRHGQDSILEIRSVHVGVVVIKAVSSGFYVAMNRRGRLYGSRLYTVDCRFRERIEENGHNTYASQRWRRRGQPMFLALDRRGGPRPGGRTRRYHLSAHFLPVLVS
DENV2 CPE – inhibitors of DENV2 cytopathic effect, primary screen, cell-based, plate reader, single concentration | DENV2-infected cells, cytopathic effect rescue | CPE inhibition, % at 9.99 µM | 350,000 tested, 1.7% active; in the data active = CPE inhibition above about 20%, passing the limit was not always enough; tested in BHK-21 cells;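 note: 0% = median of neutral control wells and 100% = median of positive control wells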
FN deposition inh – inhibitors of fibronectin matrix deposition, primary screen, AH1F cells, Alexa488-fibronectin fluorescence, plate reader; AH1F fibroblasts, overnight; inhibition, % at 12.6 µM; 350,000 tested, 0.086% active;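 active = mean inhibition across replicates of 30% or more, regardless of how many single replicates reach that level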;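 note: positive control wells lacked labelled fibronectin entirely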
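Assay system: AH1F fibroblasts / Quantity: 10000 cells per well / Medium: DMEM plus 2% serum, read in PBS / Reagent: labelled fibronectin 24 nM / Dosing: single dose, pinned / Times: 1 h cell attachment, overnight exposure to compound and label / Signal: fluorescence, ex 485 nm, em 525 nm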
An asterisk follows results filed as active; ? = inconclusive; . = no result shown; + = active, no number; ! = repeats disagree. The list is not random: actives were taken first. Their share in the collection is about 3.8%.

SMILES	ARNT-TACC3 inh	SIRT5 block	Xi reactivation	FGF22 binding	DENV2 CPE	FN deposition inh
COc1ccc(CCNC(=O)Cn2ccc3c(OC)cccc3c2=O)cc1OC	-8.4	21.1*	0.0	0.3	-3.7	1.3
N/C(=N\OS(=O)(=O)c1ccc2ccccc2c1)c1ccncc1	-6.8	.	.	.	.	.
Cc1ccc(NC(=O)CSc2nc3[nH]ncc3c(=O)[nH]2)cc1	1.8	-1.2	-0.1	43.6*	15.6	2.3
Oc1c(Cl)cc(CN2CCCCC2)c2cccnc12	76.6*	.	.	.	.	.
Cc1cnc(C(=O)NCCc2ccc(Cl)cc2)cn1	0.1	1.4	0.0	0.1	3.5	.
Cc1ccc(S(=O)(=O)N[C@@H]2CC[C@@H](CCNC(=O)c3ccc4c(c3)OCO4)O[C@@H]2CO)cc1	-1.3	0.4	-0.5	0.0	1.6	.
O=C(NC1CCC1)[C@H]1[C@H](CO)[C@H]2Cn3c(ccc(-c4ccncc4)c3=O)[C@@H]1N2Cc1cocn1	-17.6	-8.5	0.3	-0.1	-4.0	-4.1
CCN(C[C@H]1[C@H](c2ccccc2)[C@H](CO)N1CC1CC1)C(=O)c1ccccn1	2.7	-2.4	0.2	-0.4	4.6	-16.1
O=C(N[C@@H]1CC[C@@H](CCn2cc(C3(O)CCCC3)nn2)O[C@H]1CO)C1CCCC1	-10.4	2.3	0.1	-0.2	20.6*	-4.2
O=C(C[C@H]1CC[C@H]2[C@@H](COC[C@@H](O)CN2S(=O)(=O)c2ccccc2)O1)N1CCOCC1	1.8	4.2	0.0	0.0	0.0	4.5
COc1cccc(NC(=O)N(C)C[C@H]2Oc3ncc(C4=CCCCC4)cc3C(=O)N([C@H](C)CO)C[C@@H]2C)c1	-0.5	19.6*	0.1	-0.7	?	.
O=[N+]([O-])c1ccc(/C=C/C2=NN(c3ccccc3)C(c3ccco3)C2)cc1 (configuration not stated)	-1.5	.	89.0*	.	.	-148.6
COc1ccc(CN(C)CCCn2cnc3c(OCc4ccccc4)ncnc32)cc1	-2.4	-1.3	0.3	0.1	?	7.0
O=C(N[C@@H]1CC[C@@H](CCn2cc(C3(O)CCCC3)nn2)O[C@@H]1CO)C1CCCC1	-9.4	2.2	0.3	-0.4	-7.7	-5.4
Cc1ncc(CO)c(/C=N/NC(=S)Nc2ccc(Cl)c(Cl)c2)c1O	.	0.2	0.1	1.5*	-3.4	2.0
COc1ccccc1NC(=O)N1CCCCN2[C@H](CO)[C@H](c3ccc(-c4cccc(C)c4)cc3)[C@@H]2C1	19.4	14.9	0.0	-0.8	21.5*	.
O=C1SCCN1N=Cc1ccc([N+](=O)[O-])o1	-3.2	22.3*	0.0	-0.4	-5.6	1.7
COc1ccc(CCN(C)C(=O)c2cnc(C)cn2)cc1OC	+	-2.4	0.1	0.0	-2.7	5.1
NC(=O)CCN1CCC(c2nc3ccccc3s2)CC1	1.4	23.5*	0.2	0.0	2.7	-0.8
O=C(Cn1cnc2ccccc2c1=O)Nc1ccc(S(=O)(=O)N2CCOCC2)cc1	-2.1	-0.8	0.0	-0.5	5.5	5.4
COc1ccc(NC(=O)N(C)C[C@@H]2OCCCC[C@H](C)Oc3ccc(NS(=O)(=O)c4ccccc4)cc3C(=O)N([C@H](C)CO)C[C@H]2C)cc1	-2.4	0.8	0.2	-0.6	57.9*	0.1
COc1ccc(-c2cn(CC[C@@H]3CC[C@H](NC(=O)Nc4ccc(F)cc4)[C@H](CO)O3)nn2)cc1	.	3.0	0.8	0.7	95.1*	-2.9
Cc1ccc(NS(=O)(=O)c2cc(C(=O)N(C)C)ccc2C)cc1C	-9.2	-2.0	0.0	43.0*	0.8	7.0
C#CCNC(=O)C[C@@H]1C[C@@]2(C(=O)OCC)CCCC=C2N(CCCCCCCC)C1=O	.	16.9*	0.0	-0.3	0.1	.
COc1ccc(CN2[C@H](CO)[C@H]3c4ccccc4N(C(=O)c4ccccc4)C[C@H]32)cc1	8.1	-0.5	0.0	-0.3	11.2	-0.6
SMILES	ARNT-TACC3 inh	SIRT5 block	Xi reactivation	FGF22 binding	DENV2 CPE	FN deposition inh
CCc1cnc(N2[C@@H](C#N)[C@H](c3ccc(C#Cc4ccccc4F)cc3)[C@@H]2CO)s1	-2.8	4.1	-0.1	0.0	-15.2	-0.9
O=C(CSc1ccc2nnc(-c3ccccn3)n2n1)N1CCN(c2ccccc2)CC1	66.5*	-2.4	0.0	0.0	-3.4	1.8
C[C@@H]1CCCCO[C@H](CN(C)C)[C@@H](C)CN([C@H](C)CO)C(=O)c2cc(NS(=O)(=O)c3cccs3)ccc2O1	-1.7	-1.2	0.2	-0.1	-10.2	0.4
COc1ccccc1C(=O)Nc1ccc2c(c1)C(=O)N(C)C[C@@H](OC)[C@H](C)CN(C(C)=O)[C@H](C)CO2	13.9	2.6	-0.1	-0.3	-2.1	7.6
Nc1c(C=C2C=CC(=O)C=C2)c(=O)nc2snc(SCc3ccccc3)n12	1.2	3.0	-0.3	-0.1	-3.9	3.9
COc1ccc(S(=O)(=O)Nc2ccc3c(c2)CC(=O)N([C@@H](C)CO)C[C@H](C)[C@H](CN(C)Cc2ccc(C(F)(F)F)cc2)O3)cc1	-6.7	21.7*	0.4	-0.9	6.2	-17.2
CCCOc1ccc(N2C(=O)CC(N(CCc3ccc(OC)cc3)C(=O)/C=C/C(=O)O)C2=O)cc1 (configuration not stated)	4.5	41.7*	0.0	0.3	3.8	0.0
Cc1ccc(S(=O)(=O)Nc2ccc3c(c2)CC(=O)N([C@@H](C)CO)C[C@@H](C)[C@H](CN(C)S(=O)(=O)c2ccc(Cl)cc2)O3)cc1	12.2	.	-0.7	-0.6	48.6*	.
Nc1nc(NC(=O)/C=C\C(=O)O)nn1-c1ccccc1	74.1*	3.5	0.0	0.1	-2.9	19.7
O=C(Cc1ccccn1)N1CC(=O)N2[C@@H](CO)[C@H](c3ccc(C#CC4CCCC4)cc3)[C@@H]2C1	.	-7.3	0.0	.	5.8	-1.9
CCN1C(=O)/C(=C2\SC(=S)N(c3c(C)n(C)n(-c4ccccc4)c3=O)C2=O)c2ccccc21	14.8	.	.	.	.	-9.4

Assay outcomes from PubChem BioAssay.
